GASC1 inh = inhibitors of GASC-1 (KDM4C) histone demethylase, primary screen, biochemical, single concentration HTS. inhibition, % at 12.5 µM. AID 720574, 2013. GST-KDM4C 2-372, H3K9me3 peptide, LANCE TR-FRET. 96,000 tested, 0.15% active. Lysine-specific demethylase 4C (Homo sapiens), Q9H3R0;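 active means mean replicate inhibition above about 25%, with at least 55% of replicates also reaching it, limit read from the data, passing the limit was not always enough; inconclusive means only one of those two conditions met; inactive means neither condition met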
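Test system – GST-tagged GASC-1 (JMJD2C) catalytic fragment, aa 2-372 · Medium – HEPES buffer, pH 7.5, plus ascorbate · Reagent – H3K9me3 peptide with Fe(II)/2OG · Compound – one test concentration per compound · Timing – 30 min reaction, 60 min detection, RT · Technique – TR-FRET with Eu antibody and ULight streptavidin, EDTA stop · Read-out basis – inhibition from TR-FRET ratio decrease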
T cruzi growth-1 = T. cruzi intracellular proliferation inhibitors, primary screen, cell-based, beta-gal Tulahuen parasites, NIH3T3 host, luminescence. 77,000 tested, 5.9% active. inhibition, % at 8.34 µM. T. cruzi beta-gal in NIH3T3, GalScreen luminescence, 90 h. AID 624255, 2012;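 active means mean inhibition above about 93%, with at least 55% of replicates each passing it, limit read from the data, passing the limit was not always enough; inconclusive means only one of those two conditions holds; inactive means neither condition holds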
IDH1 mut inh = inhibitors of IDH1 R132H reductase, primary screen, biochemical, plate reader, single point; diaphorase/resazurin fluorescence, 60 min; Isocitrate dehydrogenase [NADP] cytoplasmic (Homo sapiens), O75874; inhibition, % at 10 µM; AID 624101, 2012; 70,000 tested, 0.18% active; in the data active means inhibition above about 34%; inconclusive means no clear call, values can overlap the other calls; inactive means below about 11%
Target sequence (O75874 whole entry R132H): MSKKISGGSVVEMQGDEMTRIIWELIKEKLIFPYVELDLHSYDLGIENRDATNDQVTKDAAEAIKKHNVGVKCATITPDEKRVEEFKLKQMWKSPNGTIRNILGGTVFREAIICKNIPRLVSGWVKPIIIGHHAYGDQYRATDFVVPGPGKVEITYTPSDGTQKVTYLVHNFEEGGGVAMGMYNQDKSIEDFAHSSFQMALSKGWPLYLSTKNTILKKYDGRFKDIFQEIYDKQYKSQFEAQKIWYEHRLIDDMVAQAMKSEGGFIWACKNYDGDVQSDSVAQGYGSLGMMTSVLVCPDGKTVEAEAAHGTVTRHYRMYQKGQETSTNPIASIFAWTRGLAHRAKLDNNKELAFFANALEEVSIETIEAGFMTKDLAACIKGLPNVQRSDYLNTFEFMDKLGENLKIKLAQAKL
T cruzi growth-2 = T. cruzi intracellular proliferation inhibitors, confirmation, cell-based, NIH3T3 host, beta-gal parasite, luminescence, cherry-pick; T. cruzi beta-gal in NIH3T3, GalScreen luminescence, 90 h; 5,600 tested, 72% active; inhibition, % at 8.35 µM; shares compounds with T cruzi growth-1; AID 651739, 2012;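 active means mean replicate inhibition above about 95% and at least 55% of replicates individually reaching it, limit read from the data; inconclusive means only one of the two criteria is met; inactive means neither criterion is met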
T cruzi growth-3 = inhibitors of intracellular T. cruzi replication, confirmation, NIH3T3 host cells, beta-gal parasites, cherry-pick, set 2; shares compounds with T cruzi growth-1; T. cruzi beta-gal in NIH3T3, GalScreen luminescence, 90 h; inhibition, % at 2.09 µM; 5,600 tested, 21% active;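 active means mean inhibition above about 95%, with at least 55% of replicates also reaching it, limit read from the data; inconclusive means meets just one of the two conditions; inactive means meets neither condition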
3T3 cytotox = cytotoxicity in mouse NIH/3T3 fibroblasts, confirmation, cytotoxicity control for T. cruzi proliferation inhibitor project, cell-based, cherry-pick, single point; shares compounds with T cruzi growth-1; NIH/3T3 viability, CellTiter-Glo ATP luminescence, 90 h; cytotoxicity (signal decrease), % at 8.35 µM; 5,600 tested, 14% active;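 active means mean signal decrease across replicates above about 35% based on untreated-well scatter, with enough replicates individually passing, limit read from the data; inconclusive means no rule stated though some were filed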
3T3 cytotox 2 = NIH/3T3 fibroblast cytotoxicity, confirmation, cytotoxicity control, cell-based, cherry-pick, single point, set 2 | shares compounds with T cruzi growth-1 | NIH/3T3 viability, CellTiter-Glo ATP luminescence, 90 h | inhibition, % at 24.9 µM | 5,600 tested, 56% active | AID 651744, 2012;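 active means mean loss of cell viability signal at or above a set limit, and enough replicates individually reaching it; inconclusive means meets only the mean limit or only the replicate share; inactive means meets neither condition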
Large screens that a line does not name were inactive (follow-up assays come after a bar, where shown). The full list was thinned out, with hits kept by preference.

C[C@@H]1CCCCO[C@H](CN(C)S(=O)(=O)c2ccccc2)[C@@H](C)CN([C@H](C)CO)C(=O)c2cc(NC(=O)CCCCCC(=O)Nc3ccccc3N)ccc2O1	none (no result: T cruzi growth-1)
C[C@@H]1CN([C@@H](C)CO)S(=O)(=O)c2ccc(Br)cc2O[C@H]1CN(C)Cc1ccccc1	T cruzi growth-1 99 | T cruzi growth-2 inactive | T cruzi growth-3 inactive | 3T3 cytotox inactive | 3T3 cytotox 2 104
N#Cc1c(NC(=O)CN2CCN(Cc3ccccc3)CC2)sc2c1CCCC2	none (no result: GASC1 inh, T cruzi growth-1)
O=C(CSc1nc2ccccc2[nH]1)Nc1cccc(C(F)(F)F)c1	none (no result: GASC1 inh, T cruzi growth-1)
C[C@H]1CN([C@@H](C)CO)C(=O)c2cccc(NC(=O)Nc3ccc(C(F)(F)F)cc3)c2O[C@@H]1CN(C)S(=O)(=O)c1cccs1	none
Cc1ccc(NC(=O)CN(C)S(=O)(=O)c2ccc(C)cc2)cc1	none (no result: GASC1 inh, T cruzi growth-1)
COc1ccc(NC(=O)CSc2nc3c(c(C(F)(F)F)n2)CCCC3)c([N+](=O)[O-])c1	none (no result: GASC1 inh, T cruzi growth-1)
CO[C@H](CN(C)S(=O)(=O)c1cccc(Cl)c1)[C@H](C)CN([C@@H](C)CO)S(=O)(=O)c1cccc(Cl)c1	T cruzi growth-1 99.3 | T cruzi growth-2 109.7 | T cruzi growth-3 inactive | 3T3 cytotox 49.3 | 3T3 cytotox 2 57.7
CO[C@H](CN(C)C(=O)Nc1ccc(C(F)(F)F)cc1)[C@H](C)CN(Cc1ccccc1Cl)[C@H](C)CO	T cruzi growth-1 105 | T cruzi growth-2 110 | T cruzi growth-3 inactive | 3T3 cytotox 46 | 3T3 cytotox 2 105
CC(C)CC#Cc1ccc2c(c1)O[C@H](CN(C)S(=O)(=O)c1cccc(F)c1)[C@@H](C)CN([C@H](C)CO)S2(=O)=O	T cruzi growth-1 118.5 | T cruzi growth-2 100.6 | T cruzi growth-3 106.8 | 3T3 cytotox inactive | 3T3 cytotox 2 60.8
Cc1ccc(S(=O)(=O)N(C)C[C@@H]2OCCCC[C@@H](C)Oc3ccc(NC(=O)Nc4ccc(F)cc4)cc3C(=O)N([C@@H](C)CO)C[C@@H]2C)cc1	T cruzi growth-1 107 | T cruzi growth-2 111 | T cruzi growth-3 105 | 3T3 cytotox inactive | 3T3 cytotox 2 47
C/C=C/c1ccc2c(c1)O[C@H](CN(C)Cc1cncnc1)[C@@H](C)CN([C@H](C)CO)S2(=O)=O	none (no result: T cruzi growth-1)
CC(C)(C)C1CCc2c(sc(NC(=O)CSc3n[nH]c(-c4ccco4)n3)c2C#N)C1 (stereo unspecified)	none (no result: GASC1 inh, T cruzi growth-1)
C[C@@H]1CN([C@@H](C)CO)S(=O)(=O)c2ccc(-c3cccc(F)c3)cc2O[C@H]1CN(C)S(=O)(=O)c1ccc(F)cc1	T cruzi growth-1 113 (no result: IDH1 mut inh) | T cruzi growth-2 101 | T cruzi growth-3 108 | 3T3 cytotox 49 | 3T3 cytotox 2 48
CC12CCC(C(=O)NCCN3CCOCC3)(OC1=O)C2(C)C (stereo unspecified)	none (no result: GASC1 inh, T cruzi growth-1)
CN(C)C(=O)c1cccc(-c2ccc([C@H]3[C@@H](CO)N4CCCCN(C(=O)C5CCC5)C[C@@H]34)cc2)c1	T cruzi growth-1 105.3 (no result: IDH1 mut inh) | T cruzi growth-2 inactive | T cruzi growth-3 inactive | 3T3 cytotox inactive | 3T3 cytotox 2 inactive
C[C@@H]1CCCCO[C@H](CN(C)C(=O)Nc2ccc(C(F)(F)F)cc2)[C@H](C)CN([C@@H](C)CO)C(=O)c2cc(NC(=O)NC3CCCCC3)ccc2O1	T cruzi growth-1 117 | T cruzi growth-2 110 | T cruzi growth-3 inactive | 3T3 cytotox inactive | 3T3 cytotox 2 inconclusive
